Key:
[1] = test system: Hepatitis C virus subtype 1a; assay: Resistance ratio of EC90 for NS5A R81S mutant in HCV genotype 1a infected in HuH7 replicon cells to EC90 for NS5A in HCV genotype 1a infected in HuH7 replicon cells; assay type: cell-based
[2] = test system: Hepatitis C virus subtype 1a; assay: Resistance ratio of EC90 for NS5A Q30R mutant in HCV genotype 1a infected in HuH7 replicon cells to EC90 for NS5A in HCV genotype 1a infected in HuH7 replicon cells; assay type: cell-based
[3] = biological target: T1, Nonstructural protein 5A (Hepatitis C virus) (UniProt Q5L478); assay: Inhibition of NS5A R81W mutant in HCV genotype 1a infected in HuH7 replicon cells assessed as decrease in viral replication after 3 days by RT-PCR method; assay type: cell-based; conditions: Hepatitis C virus subtype 1a
T1 sequence (whole entry): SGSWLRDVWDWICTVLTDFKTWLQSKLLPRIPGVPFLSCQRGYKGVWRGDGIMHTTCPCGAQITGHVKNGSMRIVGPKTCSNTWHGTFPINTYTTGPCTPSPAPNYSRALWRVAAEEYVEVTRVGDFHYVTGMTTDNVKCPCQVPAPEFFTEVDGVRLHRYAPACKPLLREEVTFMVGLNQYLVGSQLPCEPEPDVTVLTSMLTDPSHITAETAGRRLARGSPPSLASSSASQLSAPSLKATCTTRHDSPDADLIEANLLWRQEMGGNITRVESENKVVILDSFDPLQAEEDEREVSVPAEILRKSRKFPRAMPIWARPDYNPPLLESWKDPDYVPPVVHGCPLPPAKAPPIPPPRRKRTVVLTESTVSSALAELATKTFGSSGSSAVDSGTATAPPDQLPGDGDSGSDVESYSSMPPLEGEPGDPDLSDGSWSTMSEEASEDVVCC

[4] = biological target: T1, Nonstructural protein 5A (Hepatitis C virus); assay: Inhibition of NS5A in HCV genotype 1a infected in HuH7 replicon cells assessed as decrease in viral replication after 3 days by RT-PCR method; assay type: cell-based; conditions: Hepatitis C virus subtype 1a
[5] = Resistance ratio of EC90 for NS5A in HCV genotype 1b infected in HuH7 replicon cells to EC90 for NS5A in HCV genotype 1a infected in HuH7 replicon cells; assay type: cell-based
[6] = Resistance ratio of EC90 for NS5A L31F mutant in HCV genotype 3a infected in HuH7 replicon cells to EC90 for NS5A in HCV genotype 1a infected in HuH7 replicon cells; assay type: cell-based
[7] = Tmax in Wistar Han rat at 10 mg/kg, po by LC/MS method; assay type: ADME, organism-based; conditions: in vivo
Procedure, shortened: (§1)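 Male Wistar Han rats, two per dosing group, dosed orally at 10 mg/kg in 10% TWEEN. Plasma was separated from collected blood by centrifugation and analysed by LC/MS.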

[8] = Resistance ratio of EC90 for NS5A L31I mutant in HCV genotype 1b infected in HuH7 replicon cells to EC90 for NS5A in HCV genotype 1a infected in HuH7 replicon cells; assay type: cell-based
[9] = biological target: T1, Nonstructural protein 5A (Hepatitis C virus); assay: Inhibition of NS5A L31M mutant in HCV genotype 1b infected in HuH7 replicon cells assessed as decrease in viral replication after 3 days by RT-PCR method; assay type: cell-based; conditions: Hepatitis C virus subtype 1b
[10] = biological target: T1, Nonstructural protein 5A (Hepatitis C virus); assay: Inhibition of NS5A A146S mutant in HCV genotype 2b infected in HuH7 replicon cells assessed as decrease in viral replication after 3 days by RT-PCR method; assay type: cell-based; conditions: Hepatitis C virus subtype 2b
[11] = biological target: T1, Nonstructural protein 5A (Hepatitis C virus); assay: Inhibition of NS5A M28T mutant in HCV genotype 1a infected in HuH7 replicon cells assessed as decrease in viral replication after 3 days by RT-PCR method; assay type: cell-based; conditions: Hepatitis C virus subtype 1a
[12] = biological target: T1, Nonstructural protein 5A (Hepatitis C virus); assay: Inhibition of NS5A A92T mutant in HCV genotype 1b infected in HuH7 replicon cells assessed as decrease in viral replication after 3 days by RT-PCR method; assay type: cell-based; conditions: Hepatitis C virus subtype 1b
[13] = Resistance ratio of EC90 for NS5A L31M/Y93H double mutant in HCV genotype 1b infected in HuH7 replicon cells to EC90 for NS5A in HCV genotype 1a infected in HuH7 replicon cells; assay type: cell-based
[14] = test system: Hepatitis C virus subtype 1a; assay: Resistance ratio of EC90 for NS5A M28K mutant in HCV genotype 1a infected in HuH7 replicon cells to EC90 for NS5A in HCV genotype 1a infected in HuH7 replicon cells; assay type: cell-based
[15] = Resistance ratio of EC90 for NS3 D168Y mutant in HCV genotype 1b infected in HuH7 replicon cells to EC90 for NS5A in HCV genotype 1a infected in HuH7 replicon cells
[16] = AUC in Wistar Han rat at 300 mg/kg, po by LC/MS method; assay type: ADME, organism-based; conditions: in vivo
Procedure, shortened: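 Single rising oral dose study in fed male Wistar Han rats, dosed PO in 10% TWEEN at the indicated doses. Plasma was obtained by centrifuging the blood, and compound levels were determined by LC/MS.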

[17] = test system: Hepatitis C virus subtype 1a; assay: Resistance ratio of EC90 for NS5A R81W mutant in HCV genotype 1a infected in HuH7 replicon cells to EC90 for NS5A in HCV genotype 1a infected in HuH7 replicon cells; assay type: cell-based
[18] = Resistance ratio of EC90 for NS5A in HCV genotype 2a infected in HuH7 replicon cells to EC90 for NS5A in HCV genotype 1a infected in HuH7 replicon cells; assay type: cell-based
[19] = biological target: T1, Nonstructural protein 5A (Hepatitis C virus); assay: Inhibition of NS5A A30T mutant in HCV genotype 3a infected in HuH7 replicon cells assessed as decrease in viral replication after 3 days by RT-PCR method; assay type: cell-based; conditions: Hepatitis C virus subtype 3a
[20] = test system: Hepatitis C virus subtype 1a; assay: Resistance ratio of EC90 for NS5A K24R mutant in HCV genotype 1a infected in HuH7 replicon cells to EC90 for NS5A in HCV genotype 1a infected in HuH7 replicon cells; assay type: cell-based
[21] = MRT in Wistar Han rat at 10 mg/kg, po by LC/MS method; assay type: ADME, organism-based; conditions: in vivo; procedure, shortened: as §1
[22] = biological target: T1, Nonstructural protein 5A (Hepatitis C virus); assay: Inhibition of NS5A L31F mutant in HCV genotype 3a infected in HuH7 replicon cells assessed as decrease in viral replication after 3 days by RT-PCR method; assay type: cell-based; conditions: Hepatitis C virus subtype 3a
[23] = biological target: T1, Nonstructural protein 5A (Hepatitis C virus); assay: Inhibition of NS5A L31M mutant in HCV genotype 2b infected in HuH7 replicon cells assessed as decrease in viral replication after 3 days by RT-PCR method; assay type: cell-based; conditions: Hepatitis C virus subtype 2b
[24] = Drug level in Beagle dog at 5 mg/kg, po measured at 24 hrs by LC/MS method; assay type: ADME, organism-based, Canis lupus familiaris; conditions: in vivo, read-out: Drug uptake
Procedure, shortened: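 Beagle dogs, two animals per dosing group. Oral dose was given in 10% TWEEN. Blood was collected and spun to plasma, and plasma compound levels were measured by LC/MS.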

[25] = biological target: T1, Nonstructural protein 5A (Hepatitis C virus); assay: Inhibition of NS5A Q30R mutant in HCV genotype 1a infected in HuH7 replicon cells assessed as decrease in viral replication after 3 days by RT-PCR method; assay type: cell-based; conditions: Hepatitis C virus subtype 1a
[26] = biological target: T1, Nonstructural protein 5A (Hepatitis C virus); assay: Inhibition of NS5A L31M mutant in HCV genotype 2a infected in HuH7 replicon cells assessed as decrease in viral replication after 3 days by RT-PCR method; assay type: cell-based; conditions: Hepatitis C virus subtype 2a
[27] = biological target: T1, Nonstructural protein 5A (Hepatitis C virus); assay: Inhibition of NS5A L31V mutant in HCV genotype 4a infected in HuH7 replicon cells assessed as decrease in viral replication after 3 days by RT-PCR method; assay type: cell-based; conditions: Hepatitis C virus subtype 4a

With `COC(=O)N[C@H](C(=O)N1CCC[C@H]1c1ncc(-c2cc(F)c3c(c2)O[C@@H](c2ccc(C4CC4)s2)n2c-3cc3cc(-c4cnc([C@@H]5CCCN5C(=O)[C@@H](NC(=O)OC)[C@@H]5CCOC(C)(C)C5)[nH]4)ccc32)[nH]1)C(C)C` the Ratio [1] was less than 1, the Ratio [2] was 28 and the EC90 [3] was 0.32 pM. For the same compound, the EC90 [4] was 4.2 pM, the Ratio [5] was 1 and the Ratio [6] was 69. It also gave a Tmax [7] of 3 h, a Ratio [8] of 5 and an EC90 [9] of 1.6 pM. It also gave an EC90 [10] of 3.4 pM, an EC90 [11] of 2 pM and an EC90 [12] of 3.9 pM. For the same compound, the Ratio [13] was 45, the Ratio [14] was 100 and the Ratio [15] was less than 1. The AUC [16] was 14.7 µM·h, the Ratio [17] was less than 1 and the Ratio [18] was less than 1. The EC90 [19] was 3.6 pM, the Ratio [20] was less than 1 and the MRT [21] was 6.5 h. It also gave an EC90 [22] of 290 pM, an EC90 [23] of 18 pM and a concentration at 24 h [24] of 29 nM. For the same compound, the EC90 [25] was 120 pM, the EC90 [26] was 25 pM and the EC90 [27] was 7.7 pM.
